Test results taken from ChEMBL document CHEMBL2062414, “Selected chromone derivatives as inhibitors of monoamine oxidase” (Bioorg Med Chem Lett, 2012).

Columns and labels:
[1] = molecular target: T1, Amine oxidase [flavin-containing] B (Homo sapiens, UniProt P27338); test: Inhibition of recombinant human MAO-B assessed as inhibition of kynuramine to 4-hydroxyquinoline conversion after 20 mins by fluorometry
T1 sequence (P27338 whole entry): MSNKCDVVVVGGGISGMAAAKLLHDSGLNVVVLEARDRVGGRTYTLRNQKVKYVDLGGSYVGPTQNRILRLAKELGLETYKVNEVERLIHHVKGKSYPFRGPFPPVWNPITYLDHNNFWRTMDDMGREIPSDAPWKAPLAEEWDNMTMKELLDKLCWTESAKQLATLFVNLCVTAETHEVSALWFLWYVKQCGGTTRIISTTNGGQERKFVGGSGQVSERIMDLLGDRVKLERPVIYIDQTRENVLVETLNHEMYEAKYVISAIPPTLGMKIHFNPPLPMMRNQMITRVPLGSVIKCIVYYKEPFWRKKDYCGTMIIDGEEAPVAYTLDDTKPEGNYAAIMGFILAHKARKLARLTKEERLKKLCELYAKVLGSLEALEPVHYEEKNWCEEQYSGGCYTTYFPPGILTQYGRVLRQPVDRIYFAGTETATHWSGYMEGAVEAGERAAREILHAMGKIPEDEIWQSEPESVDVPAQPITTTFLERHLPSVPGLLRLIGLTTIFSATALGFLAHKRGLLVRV

Homo sapiens = organism: Homo sapiens; test: Selectivity ratio of IC50 for recombinant human MAO-A to IC50 for recombinant human MAO-B
Method in brief: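 This is a selectivity index for MAO-B, computed as IC50(MAO-A)/IC50(MAO-B). Both IC50s were measured fluorometrically on recombinant human enzymes as kynuramine conversion to 4-hydroxyquinoline, in triplicate.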

[2] = molecular target: T2, Amine oxidase [flavin-containing] A (Homo sapiens, UniProt P21397); test: Inhibition of recombinant human MAO-A assessed as inhibition of kynuramine to 4-hydroxyquinoline conversion after 20 mins by fluorometry
T2 sequence (P21397 whole entry): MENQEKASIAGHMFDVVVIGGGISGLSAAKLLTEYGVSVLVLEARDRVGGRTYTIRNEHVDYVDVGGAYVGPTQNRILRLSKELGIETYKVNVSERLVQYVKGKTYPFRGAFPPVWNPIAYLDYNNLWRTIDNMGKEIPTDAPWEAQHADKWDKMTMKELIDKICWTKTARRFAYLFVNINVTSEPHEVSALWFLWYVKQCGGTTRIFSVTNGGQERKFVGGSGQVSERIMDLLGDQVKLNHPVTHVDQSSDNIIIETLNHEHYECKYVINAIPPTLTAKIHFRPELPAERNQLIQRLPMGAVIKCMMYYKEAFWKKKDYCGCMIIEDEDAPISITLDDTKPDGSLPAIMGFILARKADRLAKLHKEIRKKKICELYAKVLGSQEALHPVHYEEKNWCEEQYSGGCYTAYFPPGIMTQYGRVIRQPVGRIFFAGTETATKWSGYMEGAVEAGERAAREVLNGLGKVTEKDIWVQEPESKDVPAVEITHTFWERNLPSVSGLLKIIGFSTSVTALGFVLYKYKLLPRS
Method in brief: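 Recombinant human MAO-A was incubated with the mixed MAO-A/B substrate kynuramine. Activity was read fluorometrically as formation of 4-hydroxyquinoline. IC50 values are given as mean ± SD of triplicate determinations.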

[3] = molecular target: T1, Amine oxidase [flavin-containing] B; test: Reversible inhibition of recombinant human MAO-B assessed as recovered enzyme activity measuring residual rate of 4-hydroxyquinoline formation at 10 times IC50 preincubated for 30 mins followed by dilution to 0.1 time IC50 measured after 20 mins

| SMILES | IC50 [1] [µM] | Ratio IC50 (Homo sapiens) | IC50 [2] [µM] | Activity [3] [%] |
| --- | --- | --- | --- | --- |
| O=Cc1coc2ccccc2c1=O | 23.5 | 1 | 28.9 | – |
| CC(=O)c1cc(OCc2ccc(Br)cc2)ccc1O | – | 17 | – | – |
| CC(=O)c1c(O)cccc1OCc1ccc(Br)cc1 | – | 53 | – | – |
| O=C1CC(O)Oc2cccc(OCc3ccc(Br)cc3)c21 (centres undefined) | 44.8 | 1.4 | 60.6 | – |
| O=c1ccoc2cccc(OCc3ccc(Br)cc3)c12 | 4.34 | 12 | 52.9 | – |
| CC(=O)c1ccc(OCc2cccc(Br)c2)cc1O | – | 3950 | – | 68 |
| O=c1ccoc2cccc(OCc3ccccc3)c12 | 8.03 | 18 | 143 | – |
| CC(=O)c1cc(OCc2cccc(Br)c2)ccc1O | – | 34 | – | – |
| O=C(O)c1coc2ccc(OCc3cccc(Br)c3)cc2c1=O | 0.0028 | 371 | 1.04 | 68 |
| CC(=O)c1c(O)cccc1OCc1cccc(Br)c1 | – | 17 | – | – |
| O=Cc1coc2ccc(OCc3cccc(Br)c3)cc2c1=O | 0.0037 | 595 | 2.2 | – |
| CC(=O)c1ccc(OCc2ccc(Br)cc2)cc1O | – | 569 | – | – |
| O=C1CC(O)Oc2ccc(OCc3cccc(Br)c3)cc21 (centres undefined) | – | – | 1.53 | 68 |
| O=c1ccoc2ccccc12 [CHROMONE] | 54.9 | 1 | 39.9 | – |
| COC(=O)c1coc2ccc(OCc3cccc(Br)c3)cc2c1=O | 0.0774 | 83 | 6.46 | – |
